One block for each compound: values may come before it.
Legend:
[1] = system: Rattus norvegicus; assay: Suppression of food intake in DIO rat at 1 mg/kg, po relative to control; type: functional
Summary of the method: (§1)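 Acute study in diet-induced obese rats. A single oral dose was given and rats were monitored for 18 h. Food intake suppression and body weight change were measured relative to vehicle-treated controls.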

[2] = Metabolic stability in human liver microsomes assessed as compound remaining after 60 mins; type: ADME, Microsome; settings: read-out: Activity
Summary of the method: (§2)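 Liver microsomes (monkey, human, rat, dog) were incubated with compound for 60 min. The read-out was percent parent remaining over the incubation time course.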

[3] = Plasma clearance in rhesus monkey; type: ADME, organism-based, Macaca mulatta
Summary of the method: (§3)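 PK in dog and rhesus macaque. Bioavailability, plasma clearance (mL/min/kg) and terminal half-life derived from plasma drug levels.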

[4] = Half life in dog; type: ADME, organism-based, Canis lupus familiaris; settings: in vivo; summary of the method: as §3
[5] = Ratio of drug level in brain to plasma in rat at 1 mg/kg, iv after 4 hrs; type: ADME, organism-based; parameters: dose 1 mg/kg, route intravenous
[6] = Half life in rhesus monkey; type: ADME, organism-based, Macaca mulatta; settings: in vivo; summary of the method: as §3
[7] = system: Rattus norvegicus; assay: Reduction of body weight in DIO rat assessed as weight change at 1 mg/kg, po after 18 hrs; type: functional; summary of the method: as §1
[8] = target: Cannabinoid receptor 1 (Homo sapiens, UniProt P21554); assay: Inhibition of human CB1 receptor
Sequence of Cannabinoid receptor 1 (P21554 whole entry): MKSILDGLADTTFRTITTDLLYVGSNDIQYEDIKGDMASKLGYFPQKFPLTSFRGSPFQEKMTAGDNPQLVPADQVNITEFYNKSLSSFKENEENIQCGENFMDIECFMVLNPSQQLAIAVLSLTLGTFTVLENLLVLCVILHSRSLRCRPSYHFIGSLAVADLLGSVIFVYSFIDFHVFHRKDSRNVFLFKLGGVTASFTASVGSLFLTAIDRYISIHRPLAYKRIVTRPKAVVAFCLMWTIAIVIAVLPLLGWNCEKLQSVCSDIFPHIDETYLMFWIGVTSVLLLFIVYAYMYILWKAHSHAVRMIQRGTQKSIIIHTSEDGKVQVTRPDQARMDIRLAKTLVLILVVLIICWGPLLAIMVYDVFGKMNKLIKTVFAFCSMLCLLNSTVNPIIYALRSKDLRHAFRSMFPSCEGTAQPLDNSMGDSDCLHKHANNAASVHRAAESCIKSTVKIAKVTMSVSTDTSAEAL

[9] = Plasma clearance in rat; type: ADME, organism-based
[10] = Metabolic stability in rat bile assessed as total recovery at 2 mg/kg, iv after 5 days; type: ADME, organism-based; parameters: dose 2 mg/kg, route intravenous; settings: in vivo, 120 h
Summary of the method: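 Radioactivity was collected in bile and urine for 120 h and expressed as percent of dose recovered.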

[11] = system: Rattus norvegicus; assay: Reduction of body weight in rat at 1 mg/kg, po after 13 days relative to control; type: functional; parameters: scale not given: the % may be the effect or the level left
Summary of the method: (§4)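 Chronic study in diet-induced obese rats with daily oral dosing at 1 mg/kg (for some compounds 0.1 and 0.3 mg/kg as well). Body weight change and cumulative food intake suppression were measured relative to vehicle. The 14-day study ended 18 h after the day-14 dose; one study ended on day 13.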

[12] = Drug level in rat plasma at 1 mg/kg, iv after 4 hrs; type: ADME, organism-based; parameters: dose 1 mg/kg, route intravenous; settings: read-out: Drug uptake
[13] = Drug level in rat brain at 1 mg/kg, iv after 4 hrs; type: ADME, organism-based; parameters: dose 1 mg/kg, route intravenous; settings: read-out: Drug uptake
[14] = Half life in rat; type: ADME, organism-based; settings: in vivo
[15] = system: Rattus norvegicus; assay: Reduction of body weight in DIO rat assessed as weight change at 1 mg/kg, po daily measured 18 hrs post dose on day 14; type: functional; summary of the method: as §4
[16] = target: Cannabinoid receptor 2 (Homo sapiens, UniProt P34972); assay: Inhibition of human CB2 receptor
Sequence of Cannabinoid receptor 2 (P34972 whole entry): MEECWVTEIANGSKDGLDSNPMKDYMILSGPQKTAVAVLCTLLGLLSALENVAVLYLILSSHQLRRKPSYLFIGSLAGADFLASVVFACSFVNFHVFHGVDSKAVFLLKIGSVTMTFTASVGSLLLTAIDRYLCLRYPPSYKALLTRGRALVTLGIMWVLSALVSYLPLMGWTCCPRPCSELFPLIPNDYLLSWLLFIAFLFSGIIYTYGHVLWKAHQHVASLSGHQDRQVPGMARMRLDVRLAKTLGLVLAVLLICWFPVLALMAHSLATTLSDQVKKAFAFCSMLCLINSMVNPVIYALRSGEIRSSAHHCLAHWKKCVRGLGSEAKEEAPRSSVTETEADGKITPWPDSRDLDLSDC

[17] = Lipophilicity, log D of the compound; type: physicochemical; settings: HPLC, pH 7.3
[18] = Stability in phosphate buffer exposed to air assessed as degradation at pH 7.4 after 40 hrs; type: physicochemical; settings: read-out: Activity
Summary of the method: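 The compound was held in aqueous pH 7.4 phosphate buffer exposed to air for 40 h. The read-out was percent of material degraded to other products.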

[19] = Bioavailability in rhesus monkey; type: ADME, organism-based, Macaca mulatta; settings: in vivo; summary of the method: as §3
[20] = Metabolic stability in monkey liver microsomes assessed as compound remaining after 60 mins; type: ADME, Macaca fascicularis, Microsome; settings: cynomolgus monkey, read-out: Activity; summary of the method: as §2
[21] = Bioavailability in rat; type: ADME, organism-based; settings: in vivo
[22] = system: Rattus norvegicus; assay: Suppression of food intake in DIO rat at 1 mg/kg, po measured 18 hrs post dose on day 14 relative to control
[23] = Plasma clearance in dog; type: ADME, organism-based, Canis lupus familiaris; summary of the method: as §3
[24] = Bioavailability in dog; type: ADME, organism-based, Canis lupus familiaris; settings: in vivo; summary of the method: as §3
[25] = system: Rattus norvegicus; assay: Suppression of food intake in DIO rat at 3 mg/kg relative to control; type: functional
[26] = Half life in rat at 3 mg/kg; type: ADME, organism-based; parameters: dose 3 mg/kg; settings: in vivo

Structure (SMILES): CC(C)(C)C(=O)c1oc2nc(-c3ccc(Cl)cc3Cl)c(-c3ccc(Cl)cc3)cc2c1N
- Activity [1]: 53%
- remaining at 1 h [2]: 100%
- clearance [3]: 29 mL/min/kg
- half-life [4]: 7.9 h
- Kp at 4 h [5]: 1
- half-life [6]: 2.4 h
- Activity [7]: -5 g
- IC50 [8]: 5.5 nM
- clearance [9]: 5.6 mL/min/kg
- Activity [10]: 41%
- Activity [11]: 5.3%
- concentration at 4 h [12]: 220 nM
- concentration at 4 h [13]: 220 nM
- half-life [14]: 4.2 h
- Activity [15]: -3 g
- IC50 [16]: 440 nM
- logD [17]: 6.7
- degraded at 40 h [18]: 40%
- bioavailability [19]: 11%
- remaining at 1 h [20]: 25%
- bioavailability [21]: 59%
- Activity [22]: 19%
- clearance [23]: 7.3 mL/min/kg
- bioavailability [24]: 63%

Structure (SMILES): CC(C)(C)C(=O)c1oc2nc(-c3ccccc3Cl)c(-c3ccc(Cl)cc3)cc2c1NC(=O)CO
- Activity [1]: 24%
- half-life [4]: 11 h
- Kp at 4 h [5]: 1.8
- Activity [7]: -6 g
- IC50 [8]: 1.2 nM
- clearance [9]: 10 mL/min/kg
- Activity [11]: 6%
- concentration at 4 h [12]: 49 nM
- concentration at 4 h [13]: 86 nM
- half-life [14]: 3.5 h
- Activity [15]: -19 g
- IC50 [16]: 3400 nM
- logD [17]: 6
- bioavailability [21]: 32%
- Activity [22]: 19%
- clearance [23]: 3 mL/min/kg
- bioavailability [24]: 42%

Structure (SMILES): CC(=O)Nc1c(C(C)=O)c(=O)n(C)c2nc(-c3ccc(Cl)cc3Cl)c(-c3ccc(Cl)cc3)cc12 [NAPHTHYRIDINONE]
- Activity [25]: -68%
- half-life [26]: > 8 h

Structure (SMILES): CC(C)(C)C(=O)c1oc2nc(-c3ccccc3Cl)c(-c3ccc(Cl)cc3)cc2c1N
- Activity [1]: 33%
- Kp at 4 h [5]: 2.3
- Activity [7]: -4 g
- IC50 [8]: 4.3 nM
- clearance [9]: 22 mL/min/kg
- concentration at 4 h [12]: 130 nM
- concentration at 4 h [13]: 290 nM
- half-life [14]: 2.8 h
- IC50 [16]: 1900 nM
- bioavailability [21]: 100%

Structure (SMILES): CC(C)C(=O)c1oc2nc(-c3ccccc3Cl)c(-c3ccc(Cl)cc3)cc2c1N
- IC50 [8]: 1.7 nM
- IC50 [16]: 1300 nM

Structure (SMILES): CC(C)C(=O)c1oc2nc(-c3ccc(Cl)cc3Cl)c(-c3ccc(Cl)cc3)cc2c1N
- IC50 [8]: 1.9 nM
- IC50 [16]: 640 nM

Structure (SMILES): CN(C)C(=O)Nc1c(C(=O)C(C)(C)C)oc2nc(-c3ccccc3Cl)c(-c3ccc(Cl)cc3)cc12
- IC50 [8]: 0.39 nM
- IC50 [16]: 1970 nM

Structure (SMILES): CC(C)(O)C(=O)c1oc2nc(-c3ccccc3Cl)c(-c3ccc(Cl)cc3)cc2c1N
- IC50 [8]: 20 nM
- IC50 [16]: 2100 nM

Structure (SMILES): CCC(=O)c1oc2nc(-c3ccc(Cl)cc3Cl)c(-c3ccc(Cl)cc3)cc2c1N
- IC50 [8]: 17 nM
- IC50 [16]: 360 nM

Structure (SMILES): CC(C)C(=O)c1oc2nc(-c3ccccc3Cl)c(-c3ccc(Cl)cc3)cc2c1NC(=O)CO
- Activity [1]: 37%
- half-life [4]: 52 h
- Kp at 4 h [5]: 0.94
- Activity [7]: -7 g
- IC50 [8]: 0.4 nM
- clearance [9]: 20 mL/min/kg
- concentration at 4 h [12]: 160 nM
- concentration at 4 h [13]: 150 nM
- half-life [14]: 3.3 h
- IC50 [16]: 5100 nM
- bioavailability [21]: 38%
- clearance [23]: 4.9 mL/min/kg
- bioavailability [24]: 31%

Other lines, results leading:

- IC50 [8]: 13 nM
- IC50 [16]: 1000 nM
Structure (SMILES): CCC(=O)c1oc2nc(-c3ccccc3Cl)c(-c3ccc(Cl)cc3)cc2c1N

- IC50 [8]: 0.58 nM
- IC50 [16]: > 2000 nM
Structure (SMILES): CC(=O)Nc1c(C(=O)C(C)(C)C)oc2nc(-c3ccccc3Cl)c(-c3ccc(Cl)cc3)cc12

- IC50 [8]: 3.5 nM
- IC50 [16]: 440 nM
Structure (SMILES): Nc1c(C(=O)c2ccccc2)oc2nc(-c3ccc(Cl)cc3Cl)c(-c3ccc(Cl)cc3)cc12

- IC50 [8]: 56 nM
- IC50 [16]: 1000 nM
Structure (SMILES): CC(=O)c1oc2nc(-c3ccc(Cl)cc3Cl)c(-c3ccc(Cl)cc3)cc2c1N

- IC50 [8]: 1.2 nM
- IC50 [16]: 3300 nM
Structure (SMILES): CNCC(=O)Nc1c(C(=O)C(C)(C)C)oc2nc(-c3ccccc3Cl)c(-c3ccc(Cl)cc3)cc12

Source: ChEMBL document CHEMBL1156265, “Furo[2,3-b]pyridine-based cannabinoid-1 receptor inverse agonists: synthesis and biological evaluation. Part 1” (Bioorg Med Chem Lett, 2010)
